Measured values from ChEMBL document CHEMBL1132401, “Glycosylation of fluoroquinolones through direct and oxygenated polymethylene linkages as a sugar-mediated active transport system for antimicrobials” (1999).
Converted amounts (≈) assume the structure as drawn.

Experiments:
[1] = tested on: Enterococcus faecalis; assay: Minimum concentration required to prevent the growth of high level gentamicin and beta- lactamase resistant (HLGR, BLA+) Enterococcus faecalis strain A0089; assay type: functional
Method in brief: (§1)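 Agar dilution susceptibility testing per NCCLS guidelines against resistant clinical isolates, with nonresistant ATCC stock strains run as controls. Plates were read at 19–24 h of incubation. MIC reported in µg/mL.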

[2] = tested on: Enterococcus faecalis; assay: Minimum concentration required to prevent the growth of high level gentamicin and beta- lactamase resistant (HLGR, BLA+) Enterococcus faecalis strain A0090; assay type: functional; method in brief: as §1
[3] = tested on: Enterococcus faecalis; assay: Minimum concentration required to prevent the growth of nonresistant stock strain Enterococcus faecalis 51299 from American Type Culture Collection (ATCC); assay type: functional; settings: Enterococcus faecalis; read-out: MIC; method in brief: as §1
[4] = tested on: Enterococcus faecium; assay: Minimum concentration required to prevent the growth of nonresistant stock strain Enterococcus faecium 19434 from American Type Culture Collection (ATCC); assay type: functional
Method in brief: (§2)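 Agar dilution susceptibility testing per NCCLS guidelines, covering clinical isolates (including resistant phenotypes) and nonresistant ATCC stock strains as controls. Plates read after 19–24 h of incubation. MIC reported in μg/mL.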

[5] = tested on: Enterococcus faecalis; assay: Minimum concentration required to prevent the growth of vancomycin resistant (VanA) Enterococcus faecalis strain A0401; assay type: functional; method in brief: as §1
[6] = tested on: Enterococcus faecalis; assay: Minimum concentration required to prevent the growth of vancomycin resistant (VanA) Enterococcus faecalis strain A0402; assay type: functional; settings: Enterococcus faecalis; read-out: MIC; method in brief: as §1
[7] = tested on: Enterococcus faecalis; assay: Minimum concentration required to prevent the growth of nonresistant stock strain Enterococcus faecalis 29212 from American Type Culture Collection (ATCC); assay type: functional; method in brief: as §1
[8] = tested on: Escherichia coli; assay: Minimum concentration required to prevent the growth of cipro resistant (Cipro-R) Escherichia coli strain A3228; assay type: functional; method in brief: as §2
[9] = tested on: Escherichia coli; assay: Minimum concentration required to prevent the growth of cipro resistant (Cipro-R) Escherichia coli strain A3529; assay type: functional; method in brief: as §2
[10] = tested on: Escherichia coli; assay: Minimum concentration required to prevent the growth of cipro resistant (Cipro-R) Escherichia coli strain AA; assay type: functional; method in brief: as §2
[11] = tested on: Escherichia coli; assay: Minimum concentration required to prevent the growth of nonresistant stock Escherichia coli strain 25922 from American Type Culture Collection (ATCC); assay type: functional; settings: ATCC25922; method in brief: as §2
[12] = tested on: Enterococcus faecalis; assay: Minimum concentration required to prevent the growth of vancomycin resistant (VanB) Enterococcus faecalis strain A1079; assay type: functional; method in brief: as §1
[13] = tested on: Enterococcus faecalis; assay: Minimum concentration required to prevent the growth of vancomycin resistant (VanB) Enterococcus faecalis strain A1081; assay type: functional; method in brief: as §1
[14] = tested on: Klebsiella pneumoniae; assay: Minimum concentration required to prevent the growth of cipro resistant (Cipro-I) Klebsiella pneumoniae strain AM; assay type: functional; method in brief: as §1
[15] = tested on: Listeria monocytogenes; assay: Minimum concentration required to prevent the growth of Listeria monocytogenes strain A0182; assay type: functional; method in brief: as §2
[16] = tested on: Listeria monocytogenes; assay: Minimum concentration required to prevent the growth of Listeria monocytogenes strain A0183; assay type: functional; method in brief: as §2
[17] = tested on: Pseudomonas aeruginosa; assay: Minimum concentration required to prevent the growth of Pseudomonas aeruginosa strain 28215; assay type: functional; method in brief: as §2
[18] = tested on: Staphylococcus epidermidis; assay: Minimum concentration required to prevent the growth of multiply resistant Staphylococcus epidermidis (MRSE) and cipro resistant (Cipro-R) coag.-neg. Staph. A0247; assay type: functional; method in brief: as §1
[19] = tested on: Staphylococcus epidermidis; assay: Minimum concentration required to prevent the growth of multiply resistant Staphylococcus epidermidis (MRSE) and cipro resistant (Cipro-R) coag.-neg. Staph. A0248; assay type: functional; method in brief: as §1
[20] = tested on: Staphylococcus epidermidis; assay: (§3) Minimum concentration required to prevent the growth of multiply resistant Staphylococcus epidermidis (MRSE) coag.-neg. Staph. A0244; assay type: functional; method in brief: as §1
[21] = tested on: Staphylococcus epidermidis; assay: Minimum concentration required to prevent the growth of multiply resistant Staphylococcus epidermidis (MRSE) coag.-neg. Staph. A0245; assay type: functional; method in brief: as §1
[22] = tested on: Staphylococcus aureus; assay: Minimum concentration required to prevent the growth of multiply resistant (MRSA) Staphylococcus aureus strain A0170; assay type: functional; method in brief: as §1
[23] = tested on: Staphylococcus aureus; assay: Minimum concentration required to prevent the growth of multiply resistant (MRSA) Staphylococcus aureus strain A0171; assay type: functional; method in brief: as §1
[24] = tested on: Staphylococcus aureus; assay: Minimum concentration required to prevent the growth of multiply resistant (MRSA) and cipro resistant (Cipro-R) Staphylococcus aureus strain A2800; assay type: functional; method in brief: as §1
[25] = tested on: Staphylococcus aureus; assay: Minimum concentration required to prevent the growth of multiply resistant (MRSA) and cipro resistant (Cipro-R) Staphylococcus aureus strain A2043; assay type: functional; method in brief: as §1
[26] = tested on: Pseudomonas aeruginosa; assay: Minimum concentration required to prevent the growth of Pseudomonas aeruginosa strain 28245; assay type: functional; method in brief: as §2
[27] = tested on: Klebsiella oxytoca; assay: Minimum concentration required to prevent the growth of cipro resistant (Cipro-R) Klebsiella oxytoca strain A3530
[28] = tested on: Staphylococcus aureus; assay: Minimum concentration required to prevent the growth of nonresistant stock strain Staphylococcus aureus 29213 from American Type Culture Collection (ATCC)
[29] = tested on: Enterococcus faecium; assay: Minimum concentration required to prevent the growth of vancomycin resistant (VanB) Enterococcus faecium strain A0803; assay type: functional; method in brief: as §1
[30] = tested on: Enterococcus faecium; assay: Minimum concentration required to prevent the growth of vancomycin resistant (VanB) Enterococcus faecium strain A1087; assay type: functional; method in brief: as §1
[31] = tested on: Staphylococcus epidermidis; assay: as §3
[32] = tested on: Staphylococcus aureus; assay: Minimum concentration required to prevent the growth of nonresistant stock strain Staphylococcus aureus 29213 from American Type Culture Collection (ATCC); remark: listed apart in the source
[33] = tested on: Enterococcus faecium; assay: Minimum concentration required to prevent the growth of vancomycin resistant (VanA) Enterococcus faecium strain A1745; assay type: functional; method in brief: as §1
[34] = tested on: Enterococcus faecium; assay: Minimum concentration required to prevent the growth of vancomycin resistant (VanA) Enterococcus faecium strain A2320; assay type: functional; method in brief: as §1
[35] = tested on: Klebsiella oxytoca; assay: Minimum concentration required to prevent the growth of cipro resistant (Cipro-R) Klebsiella oxytoca strain A3530; remark: listed apart in the source
[36] = Enterococcus faecalis, read-out: MIC
[37] = Enterococcus faecium, read-out: MIC
[38] = Klebsiella pneumoniae, read-out: MIC
[39] = Listeria monocytogenes, read-out: MIC
[40] = Staphylococcus epidermidis, read-out: MIC
[41] = Staphylococcus aureus, read-out: MIC
[42] = Pseudomonas aeruginosa, read-out: MIC
[43] = Escherichia coli, read-out: MIC

| Compound | MIC [1, 36] [µg/mL] | MIC [2] [µg/mL] | MIC [3] [µg/mL] | MIC [4, 37] [µg/mL] | MIC [5, 36] [µg/mL] | MIC [6] [µg/mL] | MIC [7] [µg/mL] | MIC [8] [µg/mL] | MIC [11] [µg/mL] | MIC [12] [µg/mL] | MIC [13, 36] [µg/mL] | MIC [14] [µg/mL] | MIC [15] [µg/mL] | MIC [16] [µg/mL] | MIC [18] [µg/mL] | MIC [19] [µg/mL] | MIC [20] [µg/mL] | MIC [21] [µg/mL] | MIC [22] [µg/mL] | MIC [23] [µg/mL] | further results |
| --- | --- | --- | --- | --- | --- | --- | --- | --- | --- | --- | --- | --- | --- | --- | --- | --- | --- | --- | --- | --- | --- |
| O=C(O)c1cn(C2CC2)c2cc(N3CCN(CCO[C@@H]4O[C@@H](CO)[C@H](O)[C@H](O)[C@@H]4O)CC3)c(F)cc2c1=O | > 32 | 32 (≈ 59.5 µM) | 32 (≈ 59.5 µM) | > 32 | > 32 | 32 (≈ 59.5 µM) | 32 (≈ 59.5 µM) | > 32 | 1 (≈ 1.86 µM) | 32 (≈ 59.5 µM) | 16 (≈ 29.8 µM) | > 32 | > 32 | > 32 | > 32 | > 32 | 32 (≈ 59.5 µM) | 16 (≈ 29.8 µM) | 8 (≈ 14.9 µM) | 8 (≈ 14.9 µM) | MIC [9]: > 32 µg/mL; MIC [10]: > 32 µg/mL; MIC [17]: 16 µg/mL (≈ 29.8 µM); MIC [24]: > 32 µg/mL; MIC [25]: > 32 µg/mL; MIC [26]: > 32 µg/mL; MIC [27]: > 32 µg/mL; MIC [28]: 8 µg/mL (≈ 14.9 µM) |
| O=C(O)c1cn(C2CC2)c2cc(N3CCN(CCCO[C@@H]4O[C@@H](CO)[C@H](O)[C@H](O)[C@@H]4O)CC3)c(F)cc2c1=O | 32 (≈ 58 µM) | 16 (≈ 29 µM) | 16 (≈ 29 µM) | > 32 | 32 (≈ 58 µM) | 32 (≈ 58 µM) | 16 (≈ 29 µM) | > 32 | 0.25 (≈ 0.453 µM) | 16 (≈ 29 µM) | 16 (≈ 29 µM) | > 32 | 32 (≈ 58 µM) | 32 (≈ 58 µM) | > 32 | > 32 | 32 (≈ 58 µM) | 8 (≈ 14.5 µM) | 8 (≈ 14.5 µM) | 16 (≈ 29 µM) | MIC [9]: > 32 µg/mL; MIC [10]: > 32 µg/mL; MIC [17]: 16 µg/mL (≈ 29 µM); MIC [24]: > 32 µg/mL; MIC [25]: > 32 µg/mL; MIC [26]: > 32 µg/mL; MIC [27]: > 32 µg/mL; MIC [28]: 16 µg/mL (≈ 29 µM) |
| Cl.O=C(O)c1cn(C2CC2)c2cc(N3CCNCC3)c(F)cc2c1=O [CIPROFLOXACIN HYDROCHLORIDE] | 2 | 1 | 1 | 8 | 2 | 1 | 1 |  |  | 1 | 0.5 | 2 | 1 | 1 |  |  | 1 | 0.5 | 0.5 | 0.5 | MIC [1]: 1 µg/mL; MIC [4]: 8 µg/mL; MIC [29]: 2 µg/mL; MIC [29, 37]: 2 µg/mL; MIC [30]: 4 µg/mL; MIC [30, 37]: 4 µg/mL; MIC [5]: 1 µg/mL; MIC [13]: 0.5 µg/mL; MIC [14, 38]: 2 µg/mL; MIC [15, 39]: 1 µg/mL; MIC [16, 39]: 1 µg/mL; MIC [31]: 1 µg/mL; MIC [21, 40]: 0.5 µg/mL; MIC [22, 41]: 0.25 µg/mL; MIC [23, 41]: 0.5 µg/mL; MIC [26, 42]: 1 µg/mL; MIC [32]: 0.5 µg/mL; MIC [28]: 0.5 µg/mL |
| O=C(O)c1cn(C2CC2)c2cc(N3CCN(C4OC(CO)C(O)C(O)C4O)CC3)c(F)cc2c1=O (stereo in doubt; form 1) | 2 (≈ 4.05 µM) | 1 (≈ 2.03 µM) | 0.5 (≈ 1.01 µM) | 8 (≈ 16.2 µM) | 2 (≈ 4.05 µM) | 2 (≈ 4.05 µM) | 1 (≈ 2.03 µM) | > 32 | < 0.03 | 1 (≈ 2.03 µM) | 0.5 (≈ 1.01 µM) |  |  |  | > 32 | > 32 |  |  |  |  | MIC [33]: > 32 µg/mL; MIC [34]: > 32 µg/mL; MIC [29, 37]: 4 µg/mL (≈ 8.11 µM); MIC [30, 37]: 4 µg/mL (≈ 8.11 µM); MIC [9, 43]: 32 µg/mL (≈ 64.8 µM); MIC [10, 43]: 8 µg/mL (≈ 16.2 µM); MIC [14, 38]: 2 µg/mL (≈ 4.05 µM); MIC [15, 39]: 2 µg/mL (≈ 4.05 µM); MIC [16, 39]: 2 µg/mL (≈ 4.05 µM); MIC [17, 42]: 0.25 µg/mL (≈ 0.507 µM); MIC [20, 40]: 1 µg/mL (≈ 2.03 µM); MIC [21, 40]: 0.5 µg/mL (≈ 1.01 µM); MIC [22, 41]: 0.5 µg/mL (≈ 1.01 µM); MIC [23, 41]: 0.5 µg/mL (≈ 1.01 µM); MIC [24]: > 32 µg/mL; MIC [25]: > 32 µg/mL; MIC [26]: 1 µg/mL (≈ 2.03 µM); MIC [35]: 8 µg/mL (≈ 16.2 µM) |
